The values that follow come from the RNAGym collection of RNA variant scans (doi:10.1126/science.aae0568).

Fewer inactive variants are shown than the library holds.

The labels stand for the following.
B1: tRNA (parent)
chain: GUUCCGUUGGCGUAAUGGUAACGCGUCUCCCUCCUAAGGAGAAGACUGCGGGUUCGAGUCCCGUACGGAACG

The variants in this series derive from B1. As to the kind of experiment: yeast fitness relative to wild type (ratio to wild type); higher = fitter; tRNA-Arg(CCU), competitive growth, 37 C, YPD. Put shortly: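 Changes in genotype frequencies gave Darwinian fitness relative to wild type. Frequencies were read by 100-nucleotide paired-end sequencing of gene amplicons before and after pooled Saccharomyces cerevisiae strains, carrying tRNA-Arg(CCU) gene variants at the native locus, were competed in YPD at 37°C for 24 hours in six replicates. A genotype was kept only with ≥ 100 starting reads, and estimates < 0.5 were set to 0.5.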
With GUUGCGUUGGCGUAAUGGUAACGCGUCUCCCUCCUAUGGAGAAGACUGAGGAUUUAAGUCCCGUACGGAACG [C4G A37U C49A G52A C55U G56A], the yeast fitness was 0.688.
GUUGCGUUGGCGUAAUGGUAACGCGUCUCCCUCCUAAGGAGAAGUCUGUGGGUUCGAGUCCCGUACGGAACG [C4G A45U C49U]: the yeast fitness stood at 0.502.
GUUGAGUUGGUGUAAUGGUAACGCGUGUCCCUCCUAAGGAGAAGACUGCGGGUUCGAGUCCCGUUCGUAACG [C4G C5A C11U C27G A65U G68U]: the yeast fitness is ≤ 0.5.
As to GUUGCGUUGGCGUAAUGGUAACGCGUCUCCCUCCUAAGGAGUAGACUACGGGUUCGAGUCCCGUACGGAACG [C4G A42U G48A], the yeast fitness was determined as 0.575.
The figure for GUUGGGUUGGCGUAAUGGUAACGCGUCUCCCUCCUAAGGAGAGGACUGCGGGUUCGAGUCCCGUACGGAACG [C4G C5G A43G] is 0.556; for GUUGCGUUGGCGUAAUGGUAACGCGUCUCCCUCCUAUGGAGAAGACUGCGACUUCGAGCCCCGUACGGAACG [C4G A37U G51A G52C U59C] it is ≤ 0.5; for GUUGGGUUGGCGUAAUGGUAACGCGUCUCCCUCGUAAGGAGAAGACUGCGGGUUCGAGUCCCGUACGGAACG [C4G C5G C34G] it is ≤ 0.5.
Consider GUUGCGUUGGCGUAAUGGUAACGCGUCUCCCUCCUAAGGAGAAGACUGCGGGUUCGAGUCCCGUACGGUCCG [C4G A69U A70C], for which the yeast fitness amounted to 0.771.
As for GUUGCGUUGGCGUAAUGGUAACGCGUCUCCCUCCUAAGGAGGAGUCUGCGGGUUCGAGUCCCGUACGGAACG [C4G A42G A45U], the yeast fitness was found to be 0.67.
Regarding GUUGCGUUGGCGUAAUGGUAACGCGUCUCCCUCCUACAGAGAAGACUGCGGGUUCGAGUCCCAUACGGAACG [C4G A37C G38A G63A], the yeast fitness was ≤ 0.5.
The value for GUUGAGUCGGCGUAAUGGUACCGCGUCUCCAUCCUAAGGAGGAGACUGCGGGUUCGAGUCCCGUACGGAACG [C4G C5A U8C A21C C31A A42G] was ≤ 0.5.
The figure for GUUGCGUUGGCGUAAUGGUAACGCGUCUCCCUCCUAAGGUGAAGACUGCGGGUUCGAGUCCCGUAUGGAACG [C4G A40U C66U] is 0.571; for GUUGCGUUGGCGUAAUGGUAACGCGUCUCCCUCCUAAGGAGGAGACUGCGGGUUCGAGUCCCGUACGGAACG [C4G A42G] it is 0.897.
With GUUGCGUUGGCGUAAUGGUAACGCGUCUCCCUCCUAAGGAGCAGACUGCGGGUUCGAGUCCCGUACGGAACG [C4G A42C], the yeast fitness was 0.78.
With GUUGCGUUGGCGUAAUGGUAACGCGUCUCCCUCCUAAGGAGAAGGCUGCGGGUUCGAGUCCAGUACGGAACG [C4G A45G C62A], the yeast fitness was found to be 0.554.
The value for GUUGCGUUGGCGUAAUGGUAACGCGUCUCCCUCCUAAGGUGAAGUCCGCGGGUUCGAGUCCCGUACGGAACG [C4G A40U A45U U47C] was ≤ 0.5; that for GUUGGGUUGGCGUAAUGGUAACGCGUCUCCCUCCUAAGGAGAAGACUGCGGGUUCGAGUCCCGUACGGAACG [C4G C5G] was 0.697; that for GUUGCGUUGGCGUAAUGGUAACGCGUCUCCCUCCUAAGGAGAUGACUGCGCGUUCGAGUCCCGUACGGAACG [C4G A43U G51C] was ≤ 0.5.
Regarding GUUGGGUUGACGUAAUGAUAACGCGUCUCCCUCCUAAGGAGCAGACUGCGGGUUCGAGUCCCGUACGGAACG [C4G C5G G10A G18A A42C], the yeast fitness is ≤ 0.5.
The value for GUUGAGUUGGCGUAAUGGUAACGCGUUUCCCUCCUAAGGAGAAGACUGCGGGUUCGAGUCCCGUACGAAACG [C4G C5A C27U G68A] was ≤ 0.5.
GUUGGGUUGGAGUAAUGGUAACGCGUCUCCCUCCUAAAGAGAAGACUGUGGGUUCGAGUCCCGUACGGAACG [C4G C5G C11A G38A C49U]: the yeast fitness is ≤ 0.5.
For the variant GUUGGGUUGGCGCAAUGGUAACGCGUCGCCCUCCUAAGGAGAAGACUGCGGGUUCGAGUCCCGUACGGAACG [C4G C5G U13C U28G], the yeast fitness is ≤ 0.5.
With GUUGGGUUGGCGUAAUGGUGUCGCGUCUCCCUCGUAAGGAGAAGAAUGCGGGUUCGAGUCACGUACGGAACG [C4G C5G A20G A21U C34G C46A C61A], the yeast fitness is ≤ 0.5.
In the case of GUUGCGUUGGCGUAAUGGUAACGCGUCUCCCUCCUAAGGCGAAGACUGGGGGUUGGAGUCCCGUACGGUACG [C4G A40C C49G C55G A69U], the yeast fitness was ≤ 0.5.
Take GUUGGGUUGGCGUUAUGGUCACGCGUCUCCCUCGUACGGAGAAGACUGUGGGUUCGAGUCCCGUACGGAACG [C4G C5G A14U A20C C34G A37C C49U]: the yeast fitness came to 0.559.
Turning to GUUGCGUUGGCGUAAUGGUAACGCGUCUCCCUCCUAAGGAGAGGACUGCGCGUUCGAGUCCCGUACGGAACG [C4G A43G G51C], the yeast fitness is ≤ 0.5.
Consider GUUGCGUUGGCGUAAUGGUAACGCGUCUCCCUCCUUAGGAGAAGACUGCGGGUUCGAGUCCCGUACGGAACG [C4G A36U], for which the yeast fitness worked out at 0.663.
Regarding GUUGCGUUGGCGUAAUGGUAACGCGUCUCCCUCCUAAGGAGAAGACUGCGGGUUCGAGUCCCGUACGGAGCG [C4G A70G], the yeast fitness was 0.909.
Turning to GUUGCGUUGGCGUAAUGGUAACGCGUCUCCCUCCUAAGGAGAAGACUGCGGGUUCGAGUCCCGUACGGACCG [C4G A70C], the yeast fitness stood at 1.08.
For the variant GUUGCGUUGGCGUAAUGGUAACGCGUCUCCCUCCUAAGGAGAAGACUGCGGGUUCGAGUCCCGUACGGAUCG [C4G A70U], the yeast fitness was found to be 0.806.
With GUUGGGUUGGCGUAAUGGUAACGCGUCUCUUUCCUAGGGAGAAGACUGCCGGUUCGUGUCCCGUACGGAACG [C4G C5G C30U C31U A37G G50C A57U], the yeast fitness is ≤ 0.5.
With GUUGCGUUGGCGUAAUGGUAACGCGUCUCCCUCCUAAGGAGAAGACUGCGGGUUCGAGUCCCGUCCGGAACG [C4G A65C], the yeast fitness worked out at 0.733.
Take GUUGCGUUGGCGUAAUGGUAACGCGUCUCCCUCCUAAGGAGAAGACUGCGGGUUCGGGUCCCGUACGGAACG [C4G A57G]: the yeast fitness is 0.728.
Regarding GUUGCGUUGGCGUAAUGGUAACGCGUCUCCCUCCUAAGGAGAAGACUGCGGGUUCGUGUCCCGUACGGAACG [C4G A57U], the yeast fitness was 0.757.
Turning to GUUGCGUUGGCGUAAUGGUAACGCGUCUCCCUCCUUAGGAGAAGACUGCGGGUUCGAAUCCCGUACGGAACG [C4G A36U G58A], the yeast fitness is ≤ 0.5.
For the variant GUUGCGUUGGCGUAAUGGUAACGCGUCUCCCUCCUAAGGAGACGGCUGCGGGUUCGAGUCCCGUACGGAACG [C4G A43C A45G], the yeast fitness was determined as 0.629.
Consider GUUGGGUCGGCGUAAUGGUAACCCGUCUUCCUCCUAAGGAGAAGUCUGCGGGUUCGAGUCCCGUACGAAACG [C4G C5G U8C G23C C29U A45U G68A], for which the yeast fitness was 0.59.
GUUGCGUUGGCGUAAUGGUAACGCGUCUCCCUCCUAAGGGGAAGACUACGGGUUCCAGUCCCGUACGGAACG [C4G A40G G48A G56C]: the yeast fitness is ≤ 0.5.
